Measured values taken from article PMC8808266 (Photochemistry and photobiology, 2021).

How the values were obtained:
Type in all cases: cell-based, human
A549 cells [1] = assay: Colocalization / co-incubation with Cy3-cRGDfK; conditions: co-incubation with 1 μM Cy3-cRGDfK, 1 μM probe, 30 min
Outline: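 Live A549 cells at 70% confluency in chambered slides were co-incubated 30 min at 37 °C with 1 μM Cy3-cRGDfK plus 1 μM test compound in medium. They were then PBS-washed ×3, Hoechst-stained (3 μM, 10 min, RT) and imaged by epifluorescence (TxRed and Cy5.5 filters). After 10-pixel rolling-ball background subtraction, Pearson's correlation coefficient was computed and reported as average ± SEM.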

OVCAR-4 cells = assay: Fluorescence cell microscopy, probe uptake; conditions: 1 μM probe, 30 min, 37 °C, compared to control probes
Outline: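 OVCAR-4 cells were maintained in RPMI-1640 with 10% FBS, 1% L-glutamine and 0.1 mM NEAA (37 °C, 5% CO2), grown to 70% confluency in chambered slides, then given 1 μM probe in medium for 30 min at 37 °C. After 3 PBS washes, they were fixed in cold 4% PFA (20 min, RT), Hoechst-stained (3 μM, 10 min) and imaged by epifluorescence. Mean intensity: 200-pixel rolling-ball subtraction, auto-threshold, average ± SEM.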

HT-1080 cells = assay: Fluorescence cell microscopy, probe uptake; conditions: 1 μM probe, 30 min, 37 °C, compared to control probes
Outline: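 HT-1080 cells were kept in EMEM with 10% FBS, 0.1 mM NEAA, 1.5 g/L bicarbonate, 1 mM pyruvate and 1% pen/strep (37 °C, 5% CO2), then grown to 70% confluency. They were exposed to 1 μM probe in medium for 30 min at 37 °C, washed ×3 with PBS, fixed in cold 4% PFA, Hoechst-stained and imaged (Cy5.5 filter). Intensity: rolling-ball background subtraction, auto-threshold, average ± SEM.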

A549 cells [2] = assay: Competitive blocking study of probe uptake; conditions: repeated many times using fixed and living cells; excess cRGDfK or Cilengitide
Outline: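 A549 cells at 70% confluency on 8-well slides received 200 μM cRGDfK or 50 μM cilengitide 5 min before the test compound; the blocker stayed during a 30 min, 37 °C incubation with 1 μM test compound. Cells were then PBS-washed ×3, fixed in cold 4% PFA (20 min, RT), Hoechst-stained (3 μM) and imaged. Intensity came from 200-pixel rolling-ball background subtraction and auto-threshold, as average ± SEM.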

DRGDG (bicyclic or more) [SF8(DRGDG)2]
cell uptake of probe in the presence of Cy3-cRGDfK (A549 cells [1]): did not reduce cell uptake | probe uptake (mean fluorescence intensity of epifluorescence micrographs) (OVCAR-4 cells): Enhanced uptake | probe uptake (mean fluorescence intensity of epifluorescence micrographs) (HT-1080 cells): Enhanced uptake | cell uptake of probe in competition imaging experiments (A549 cells [2]): not reduced
